Screening data as filed in PubChem BioAssay.
Shown are actives, neighbours in structure and some others; about 2.5% of the full set was active somewhere.
mABHD4 FP – inhibitors of mouse ABHD4. inhibition, % at 8.92 µM. AID 720543. 370,000 compounds, 0.54% hits. purified mABHD4, FP-Rh probe fluorescence polarization. Q8VD66;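 active means inhibition exceeding the mean over every tested compound plus 3 SD, cut at about 30% in these data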;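 further: 0% = plate median of compound wells and 100% = S159A mutant with DMSO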
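Assay system: wild-type mouse ABHD4 protein; compound: single nominal dose of 8.92 µM, 0.89% DMSO final; schedule: 45 min + 60 min at 25 °C; measured by: FP readout, ex 525 nm / em 598 nm; evaluation: % inhibition of FP-Rh probe binding versus controls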
SIAE inh – blocks human sialic acid acetylesterase; 370,000 compounds, 0.69% hits; SIAE FP-Rh probe binding, fluorescence polarization; inhibition, % at 9.66 µM; AID 1053197;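 active means inhibition above a cutoff: mean of compounds within the control limits plus 3 SD of those, cut at about 17% in these data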;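 further: 0% = plate median of compound wells and 100% = probe without SIAE protein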
PRMT1 FP inh – PRMT1 (human) inhibition, primary screen; AID 652257; recombinant PRMT1, activity-based probe fluorescence polarization; inhibition, % at 2.79 µM; Q99873; 370,000 compounds, 1.3% hits;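 active means inhibition above about 21% made by adding two undisclosed values, limit read from the data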
Target sequence (Q99873 whole entry, looked up): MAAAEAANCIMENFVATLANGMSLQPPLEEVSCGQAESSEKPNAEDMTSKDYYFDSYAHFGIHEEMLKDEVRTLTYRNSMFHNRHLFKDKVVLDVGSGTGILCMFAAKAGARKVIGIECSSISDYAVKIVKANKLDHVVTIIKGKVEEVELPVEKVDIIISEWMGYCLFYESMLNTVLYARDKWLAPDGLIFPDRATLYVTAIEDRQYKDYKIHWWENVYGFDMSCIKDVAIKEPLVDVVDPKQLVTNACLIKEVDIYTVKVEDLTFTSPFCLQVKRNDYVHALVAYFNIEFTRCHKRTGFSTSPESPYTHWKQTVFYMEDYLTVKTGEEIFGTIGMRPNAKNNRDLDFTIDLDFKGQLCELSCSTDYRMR
HTRA1 inhibitor – HTRA1 (human) protease inhibition; Q92743; inhibition, % at 5.96 µM; AID 504803; recombinant HTRA1, FP-rhodamine activity-based probe, fluorescence polarization; 340,000 compounds, 0.5% hits; in the data active means inhibition above about 36%;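 further: 0% = enzyme with DMSO and 100% = wells lacking enzyme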
TCR CD3 inh – inhibitors of human TCR-CD3 interaction. inhibition, % at 9.4 µM. AID 651800. 360,000 compounds, 0.37% hits. TAMRA-labeled TCR probe fluorescence, biochemical; in the data active means inhibition above about 19%;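 further: recombinant mutant TCR 2C K166C tagged with TAMRA read by polarization; 0% = receptor in buffer alone and 100% = receptor with positive control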
ABHD4 confirm – confirmation of mouse ABHD4 inhibitors; shares compounds with mABHD4 FP; purified mABHD4, FP-Rh probe fluorescence polarization; inhibition, % at 8.92 µM; 1,800 compounds, 55% hits; AID 720658;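 active means mean inhibition across replicates above the hit cutoff set in the primary screen, cut at about 30% in these data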;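 further: 0% = wild-type ABHD4 with DMSO and 100% = catalytically dead S159A mutant with DMSO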
An asterisk follows results filed as active; / = no result given.

SMILES | mABHD4 FP | SIAE inh | PRMT1 FP inh | HTRA1 inhibitor | TCR CD3 inh | ABHD4 confirm
CN(C)c1ccc(O)c2c1CC1CC3C(N(C)C)C(=O)C(C(N)=O)=C(O)[C@@]3(O)C(=O)C1=C2O (some centres undefined) | 60* | 9 | 16 | 15 | 1 | 26
COC(=O)C[C@H]1CC[C@@H]2[C@H](COc3ccc(NS(C)(=O)=O)cc3C(=O)N2C)O1 | 7 | -3 | -1 | / | / | /
COC(=O)C1=C(C)N(Cc2ccc(C(F)(F)F)cc2)C(=NCc2ccccc2)NC1c1cccc(F)c1 (centres undefined) | 34* | 9 | -4 | / | -1 | 46*
N#C/C(=C\c1ccc(O)c([N+](=O)[O-])c1)c1nc2ccccc2s1 | 30* | -50 | 5 | 17 | 14 | 71*
CC(C)(C)C(=O)Nc1c2c(nn1-c1cccc(Cl)c1)CS(=O)(=O)C2 | 4 | -11 | 3 | 6 | 2 | /
CCC(C)NS(=O)(=O)c1ccc2[nH]c(=O)oc2c1 (centres undefined) | -2 | 2 | -2 | / | / | /
O=S1(=O)c2ccccc2N=NN1Cc1ccc(Cl)cc1 | 46* | 13 | 6 | 11 | -1 | 54*
CCCCCCCCCCOC(=O)Cn1c(COc2ccccc2)[n+](C)c2ccccc21 | 30* | 0 | -1 | 20 | 2 | 33*
CCN(CC)c1ccc(C(=O)NNC(=O)C2CSC3(C)CCC(=O)N23)cc1 (centres undefined) | 39* | 1 | -2 | -6 | 3 | -2
NC(=O)c1ncn([C@@H]2O[C@H](C(=O)Nc3ccc(Oc4ccccc4)nc3)[C@@H](O)[C@H]2O)n1 | -8 | 12 | 5 | / | 0 | /
C/C(=N\NC(=O)c1ccc(N2CCCC2=O)cc1)c1ccccc1 | -1 | -1 | 0 | -2 | 0 | /
Cc1oc2ccc(OC(=O)N3CCOCC3)cc2c1C(=O)OC(C)C | 59* | 0 | -2 | -3 | 5 | 54*
CCN(c1ccccc1)S(=O)(=O)c1cc(C(=O)OC2CCOC2=O)ccc1C (centres undefined) | 31* | 5 | 2 | 3 | -1 | 23
Fc1ccccc1-n1c(-c2ccc3ccccc3n2)n[nH]c1=S | 0 | 16 | 6 | 0 | -4 | /
CCC(=O)N(Cc1ccco1)c1nc(-c2cc(OC)ccc2OC)cs1 | 49* | 2 | -1 | 8 | -3 | 58*
C[C@H]1C2CC(OC(=O)Nc3ccc4c(c3)OCO4)C(C2)[C@H]2CCCCN21 (some centres undefined) | 0 | -1 | -10 | / | / | /
COc1ccc(N2CCN(C(=O)Cn3cncn3)CC2)cc1 | 37* | 6 | -1 | 1 | 11 | 3
CC(=O)N=c1sc2nc3ccccc3nc2n1N(C(C)=O)C(C)=O | 35* | 2 | 8 | 5 | 17 | 3
O=C(NNC(=O)c1ccccc1O)c1ccco1 | -1 | 5 | -2 | 6 | 6 | /
Cc1ccc(S(=O)(=O)Nc2cc(C(=O)O)ccc2N2CCC(C)CC2)cc1C | 27 | 10 | 4 | / | / | /
COc1cccc(N2CCN(C3CC(=O)N(c4cccc(Cl)c4)C3=O)CC2)c1 (centres undefined) | 4 | -5 | 9 | 6 | -5 | /
O=C(O)c1cc(NN=Nc2ccc(Br)cc2)cc([N+](=O)[O-])c1 | 68* | -7 | 6 | -5 | 5 | 67*
O=C(O)c1ccc(NCCC2=CCCCC2)c([N+](=O)[O-])c1 | 41* | 1 | 1 | -5 | -3 | 45*
COc1ccccc1CNC(=O)N1CCN(Cc2nc3ccccc3c(=O)[nH]2)CC1 | -1 | -2 | -1 | / | / | /
CC1(c2nnnn2C2CCCCC2)CSCC(=O)N1CCc1ccc(O)cc1 (centres undefined) | 1 | 5 | -2 | / | / | /
SMILES | mABHD4 FP | SIAE inh | PRMT1 FP inh | HTRA1 inhibitor | TCR CD3 inh | ABHD4 confirm
OCCN(CCO)c1cc2c3ccccc3ccc2c2ccccc12 | 30* | 0 | 0 | 2 | -2 | 16
COC(=O)c1c(C)oc2c1cc(NS(=O)(=O)c1ccc(C(=O)O)cc1)c1ccccc12 | 34* | -14 | 14 | -20 | -3 | 21
Oc1ccc(C=NNc2nc3ccccc3s2)c(O)c1 | 43* | -2 | -4 | 35 | 6 | 36*
O=C(O)c1cc(NN=Nc2cccc([N+](=O)[O-])c2)cc([N+](=O)[O-])c1 | 69* | -17 | 6 | -4 | 2 | 73*
Cc1cc(C)nc(SCC(=O)Nc2ccnc3ccccc23)n1 | 7 | 3 | 1 | -5 | 5 | /
O=C(NCCCN1CCN(c2ccc(F)cc2)CC1)NCc1ccccc1 | -3 | 7 | -2 | / | / | /
CCN(CC)c1ccc(Nc2nc(-c3cccnc3)cs2)cc1 | 30* | 9 | 6 | 35 | 0 | 35*
CC(=O)Nc1ccc(N2C(=O)CC(Sc3nc4ccccc4s3)C2=O)cc1 (centres undefined) | -4 | 3 | 16 | -3 | -1 | /
c1cc2c(cc1CNc1ccc(N3CCOCC3)cc1)OCO2 | 30* | 12 | 5 | 30 | 0 | -15
CCOc1cc(N2CCOCC2)c(OCC)cc1NC(=O)CN1CCc2ccccc2C1 | 31* | 6 | 9 | 5 | -3 | 15
CN(C)[C@@H]1CCN(c2ccc3c(c2)O[C@H]2CCN(C2)S3(=O)=O)C1 | 0 | 1 | -1 | / | / | /
Nc1cc2c(cc1Br)[nH]c(=O)c1ccccc12 | 31* | -3 | 3 | 28 | 1 | 31*
CCc1ccccc1N=Nc1c(N)[nH]n(-c2ccccc2)c1=O | 34* | 12 | -2 | / | / | 45*
Cc1ccc2c(c1)[C@H]1[C@H](CO2)[C@H](c2ccccc2)[C@]2(C)C(=O)N(Cc3ccc(Cl)cc3)CC(=O)N12 | -15 | -6 | -3 | -43 | 3 | /
O=C(NC1CCCCN(Cc2ccc(Cl)cc2)C1=O)c1ccc(F)c(F)c1 (centres undefined) | -7 | -6 | 3 | / | / | /
C#CCOCCOCCOCCNc1nc(N2CCN(C(=O)Cn3cc(CCCN=C(N)N)nn3)CC2)nc(N2CCN(C(=O)[C@H](Cc3ccc(O)cc3)n3cc(CCO)nn3)CC2)n1 | 4 | 0 | -1 | / | / | /
OC(c1ccccc1)(c1ccccc1)C1CCN(CCCOc2ccccn2)CC1 | -4 | 12 | -1 | / | 5 | /
CC(C)(C)c1n[nH]c(=S)n(/N=C/c2cccs2)c1=O | -2 | -2 | 1 | 5 | -2 | /
CCn1c2ccccc2c2cc(NC(=O)c3cc4c(C)nn(-c5ccccc5)c4s3)ccc21 | 1 | 5 | 1 | / | / | /
COc1ccccc1[C@@H]1C(c2ccccc2)=NN(c2ccc(Br)cc2)[C@H]1C(=O)N1CCOC1=O | 49* | -6 | -3 | -14 | 1 | -2
